Calls of active or inactive are those of the source. The rule behind the calls is not given here.
Legend:
[1] = system: Caenorhabditis elegans; assay: Induction of dauer formation in Caenorhabditis elegans Bristol daf-7(1372) mutant at 20 degC; assay type: functional, organism-based
Method in brief: (§1)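 Dauer formation assay: eggs were laid on agar plates containing a range of ascaroside concentrations plus a small amount of food, and percent dauer formation was scored. Stock worms were maintained at 20–23 °C on NG plates made with Noble agar and seeded with E. coli OP50.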

[2] = system: Caenorhabditis elegans; assay: Induction of dauer formation in wild type Caenorhabditis elegans Bristol […] at 20 degC; assay type: functional, organism-based
Method in brief: (§2)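 Wild-type N2 eggs were laid on plates containing a range of ascaroside concentrations plus a little food, then held at 20 °C or 25 °C, and percent dauer formation was scored. Each value is the mean of three experiments. EC50 was taken as half-maximal activity from a sigmoidal fit with the lower limit fixed at 0 and the upper limit left free.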

[3] = system: Caenorhabditis elegans; assay: Induction of dauer formation in wild type Caenorhabditis elegans Bristol […] at 25 degC; assay type: functional, organism-based; method in brief: as §2
[4] = system: Caenorhabditis elegans; assay: Induction of dauer formation in Caenorhabditis elegans Bristol egl-4(ks61) mutant at 20 degC; assay type: functional, organism-based; method in brief: as §1
[5] = system: Caenorhabditis elegans; assay: Induction of dauer formation in Caenorhabditis elegans Bristol osm-9(ky10) mutant at 20 degC; assay type: functional, organism-based; method in brief: as §1
[6] = system: Caenorhabditis elegans; assay: Induction of dauer formation in Caenorhabditis elegans Bristol tax-4(p678) mutant at 20 degC; assay type: functional, organism-based; method in brief: as §1
[7] = system: Caenorhabditis elegans; assay: Induction of dauer formation in Caenorhabditis elegans Bristol tax-2(p691) mutant at 20 degC; assay type: functional, organism-based; method in brief: as §1
[8] = system: Caenorhabditis elegans; assay: Induction of dauer formation in Caenorhabditis elegans Bristol ocr-2(ak47) mutant at 20 degC; assay type: functional, organism-based; method in brief: as §1
[9] = system: Caenorhabditis elegans; assay: Induction of dauer formation in wild type Caenorhabditis elegans Bristol N2 at 73 uM

In the case of `C[C@H](CCCCC(=O)O)O[C@@H]1O[C@@H](C)[C@H](O)C[C@H]1O` [DAUMONE], the Activity [1] is reported as “inactive”, the EC50 [2] is reported as 88000 nM and the EC50 [3] is reported as 18000 nM. The Activity [4] was “inactive”, the Activity [5] was “inactive” and the Activity [6] was “inactive”. For the same compound, the Activity [7] was “inactive” and the Activity [8] was “inactive”.
With `CC(=O)CC[C@@H](C)O[C@@H]1O[C@@H](C)[C@H](O)C[C@H]1O` the Activity [1] was “inactive”, the EC50 [2] was 460 nM and the Activity [9] was “Active”. For the same compound, the EC50 [3] was 120 nM, the Activity [4] was “inactive” and the Activity [5] was “inactive”. The Activity [6] was “inactive”, the Activity [7] was “inactive” and the Activity [8] was “inactive”.
For `C[C@H](CCCC/C=C/C(=O)O)O[C@@H]1O[C@@H](C)[C@H](O)C[C@H]1O`, the Activity [1] was “inactive”, the EC50 [2] was 1100 nM and the Activity [9] was “Active”. The EC50 [3] was 370 nM, the Activity [4] was “inactive” and the Activity [5] was “inactive”. The Activity [6] was “inactive”, the Activity [7] was “inactive” and the Activity [8] was “inactive”.
